Results: ChEMBL document CHEMBL4689842, “EUbOPEN Chemogenomics Library wave 1” (2021)
Several values for one entry are separate records, joined by “and”; a condition that tells them apart may be missing. Equal values may be shown once.

Experiments:
U2OS = test: Multiplex assay against U2OS; assay type: toxicity, cell-based; conditions: human
How it was run: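 Live cells were stained at seeding with Hoechst33342, BioTracker Green Microtubule Cytoskeleton Dye, MitoTracker Red and Annexin V Alexa Fluor 680. Following compound addition, they were imaged on a CQ1 microscope at 37°C and 5% CO2 and gated by CellPathfinder machine learning into Hoechst high-intensity objects or normal cells, with normal cells split into healthy, pyknosed or fragmented nuclei and pyknosed cells into mitotic or apoptotic. Tubulin, mitochondrial-mass and membrane-permeability phenotypes are per cents of healthy-nucleus cells.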

Fibroblast = test: Incucyte cell viability with human fibroblast; assay type: toxicity, cell-based; conditions: 10 µM, compound concentration 10 uM; further: filed as whole numbers so only -1 and 0 and 1 occur
[1] = 12 h, 1 µM, compound concentration 1 uM, replicate 1
[2] = 12 h, 1 µM, compound concentration 1 uM, replicate 2
[3] = 12 h, 10 µM, compound concentration 10 uM, replicate 1
[4] = 12 h, 10 µM, compound concentration 10 uM, replicate 2
[5] = 24 h, 1 µM, compound concentration 1 uM, replicate 1
[6] = 24 h, 1 µM, compound concentration 1 uM, replicate 2
[7] = 24 h, 10 µM, compound concentration 10 uM, replicate 1
[8] = 24 h, 10 µM, compound concentration 10 uM, replicate 2
[9] = 48 h, 10 µM, compound concentration 10 uM, replicate 1
[10] = 48 h, 10 µM, compound concentration 10 uM, replicate 2

CNC(=O)c1nn(C)c2c1C(C)(C)Cc1cnc(Nc3ccc(N4CCN(C)CC4)cc3)nc1-2 [MILCICLIB]
Population Apoptotic (%) (U2OS; [1]): 39%
Population Fragmented Nuclei (%) (U2OS; [1]): 17%
Population Healthy Nuclei (%) (U2OS; [1]): 66%
Population Hoechst High Intensity Objects (%) (U2OS; [1]): 6%
Population Membrane Permeable-Phenotype (%) (U2OS; [1]): 25%
Population Mitochondria Different-Phenotype (%) (U2OS; [1]): 64%
Population Mitotic Cells (%) (U2OS; [1]): 60%
Population Normal (%) (U2OS; [1]): 93%
Population Pyknosed Nuclei (%) (U2OS; [1]): 15%
Population Tubulin-Different-Phenotype (%) (U2OS; [1]): 100%
Total Cell Count (U2OS; [1]): 194
Population Apoptotic (%) (U2OS; [2]): 58%
Population Fragmented Nuclei (%) (U2OS; [2]): 18%
Population Healthy Nuclei (%) (U2OS; [2]): 69%
Population Hoechst High Intensity Objects (%) (U2OS; [2]): 18%
Population Membrane Permeable-Phenotype (%) (U2OS; [2]): 12%
Population Mitochondria Different-Phenotype (%) (U2OS; [2]): 76%
Population Mitotic Cells (%) (U2OS; [2]): 41%
Population Normal (%) (U2OS; [2]): 81%
Population Pyknosed Nuclei (%) (U2OS; [2]): 12%
Population Tubulin-Different-Phenotype (%) (U2OS; [2]): 90%
Total Cell Count (U2OS; [2]): 163
Population Apoptotic (%) (U2OS; [3]): 60% and 50% and 62%
Population Fragmented Nuclei (%) (U2OS; [3]): 16% and 20% and 13%
Population Healthy Nuclei (%) (U2OS; [3]): 49% and 42% and 64%
Population Hoechst High Intensity Objects (%) (U2OS; [3]): 7% and 10% and 5%
Population Membrane Permeable-Phenotype (%) (U2OS; [3]): 20% and 15% and 29%
Population Mitochondria Different-Phenotype (%) (U2OS; [3]): 95% and 98% and 57%
Population Mitotic Cells (%) (U2OS; [3]): 40% and 50% and 37%
Population Normal (%) (U2OS; [3]): 92% and 89% and 94%
Population Pyknosed Nuclei (%) (U2OS; [3]): 33% and 37% and 21%
Population Tubulin-Different-Phenotype (%) (U2OS; [3]): 98% and 100% and 99%
Total Cell Count (U2OS; [3]): 208 and 243 and 221
Population Apoptotic (%) (U2OS; [4]): 73% and 55%
Population Fragmented Nuclei (%) (U2OS; [4]): 12% and 8%
Population Healthy Nuclei (%) (U2OS; [4]): 54% and 68% and 62%
Population Membrane Permeable-Phenotype (%) (U2OS; [4]): 28% and 25% and 24%
Population Mitochondria Different-Phenotype (%) (U2OS; [4]): 100% and 76%
Population Mitotic Cells (%) (U2OS; [4]): 26% and 44%
Population Normal (%) (U2OS; [4]): 90% and 85% and 97%
Population Pyknosed Nuclei (%) (U2OS; [4]): 25% and 19% and 29%
Population Tubulin-Different-Phenotype (%) (U2OS; [4]): 91%
Total Cell Count (U2OS; [4]): 122 and 87 and 65
Population Apoptotic (%) (U2OS; [5]): 85%
Population Fragmented Nuclei (%) (U2OS; [5]): 17%
Population Healthy Nuclei (%) (U2OS; [5]): 54%
Population Hoechst High Intensity Objects (%) (U2OS; [5]): 11%
Population Membrane Permeable-Phenotype (%) (U2OS; [5]): 33%
Population Mitochondria Different-Phenotype (%) (U2OS; [5]): 92%
Population Mitotic Cells (%) (U2OS; [5]): 14%
Population Normal (%) (U2OS; [5]): 88%
Population Pyknosed Nuclei (%) (U2OS; [5]): 27%
Population Tubulin-Different-Phenotype (%) (U2OS; [5]): 100%
Total Cell Count (U2OS; [5]): 186
Population Apoptotic (%) (U2OS; [6]): 86%
Population Fragmented Nuclei (%) (U2OS; [6]): 20%
Population Healthy Nuclei (%) (U2OS; [6]): 60%
Population Hoechst High Intensity Objects (%) (U2OS; [6]): 23%
Population Membrane Permeable-Phenotype (%) (U2OS; [6]): 22%
Population Mitochondria Different-Phenotype (%) (U2OS; [6]): 83%
Population Mitotic Cells (%) (U2OS; [6]): 13%
Population Normal (%) (U2OS; [6]): 76%
Population Pyknosed Nuclei (%) (U2OS; [6]): 18%
Population Tubulin-Different-Phenotype (%) (U2OS; [6]): 87%
Total Cell Count (U2OS; [6]): 160
Population Apoptotic (%) (U2OS; [7]): 78% and 87% and 84%
Population Fragmented Nuclei (%) (U2OS; [7]): 20% and 22% and 15%
Population Healthy Nuclei (%) (U2OS; [7]): 27% and 32% and 52%
Population Hoechst High Intensity Objects (%) (U2OS; [7]): 15% and 11%
Population Membrane Permeable-Phenotype (%) (U2OS; [7]): 40% and 25% and 36%
Population Mitochondria Different-Phenotype (%) (U2OS; [7]): 100% and 93%
Population Mitotic Cells (%) (U2OS; [7]): 21% and 12% and 15%
Population Normal (%) (U2OS; [7]): 84% and 88%
Population Pyknosed Nuclei (%) (U2OS; [7]): 51% and 45% and 32%
Population Tubulin-Different-Phenotype (%) (U2OS; [7]): 100% and 95% and 96%
Total Cell Count (U2OS; [7]): 235 and 238 and 280
Population Apoptotic (%) (U2OS; [8]): 66% and 83% and 86%
Population Fragmented Nuclei (%) (U2OS; [8]): 9% and 14%
Population Healthy Nuclei (%) (U2OS; [8]): 49% and 64% and 61%
Population Hoechst High Intensity Objects (%) (U2OS; [8]): 12% and 13% and 18%
Population Membrane Permeable-Phenotype (%) (U2OS; [8]): 56% and 31% and 62%
Population Mitochondria Different-Phenotype (%) (U2OS; [8]): 82%
Population Mitotic Cells (%) (U2OS; [8]): 33% and 16% and 13%
Population Normal (%) (U2OS; [8]): 87% and 86% and 81%
Population Pyknosed Nuclei (%) (U2OS; [8]): 40% and 21% and 28%
Population Tubulin-Different-Phenotype (%) (U2OS; [8]): 93%
Total Cell Count (U2OS; [8]): 78 and 113 and 118
Population Apoptotic (%) (U2OS; [9]): 86% and 85%
Population Fragmented Nuclei (%) (U2OS; [9]): 29% and 24%
Population Healthy Nuclei (%) (U2OS; [9]): 9% and 15%
Population Hoechst High Intensity Objects (%) (U2OS; [9]): 15% and 20%
Population Membrane Permeable-Phenotype (%) (U2OS; [9]): 26% and 55%
Population Mitochondria Different-Phenotype (%) (U2OS; [9]): 100%
Population Mitotic Cells (%) (U2OS; [9]): 13% and 14%
Population Normal (%) (U2OS; [9]): 84% and 79%
Population Pyknosed Nuclei (%) (U2OS; [9]): 61% and 59%
Population Tubulin-Different-Phenotype (%) (U2OS; [9]): 89%
Total Cell Count (U2OS; [9]): 315 and 232
Population Apoptotic (%) (U2OS; [10]): 76% and 84%
Population Fragmented Nuclei (%) (U2OS; [10]): 11% and 10%
Population Healthy Nuclei (%) (U2OS; [10]): 38% and 52%
Population Hoechst High Intensity Objects (%) (U2OS; [10]): 30% and 27%
Population Membrane Permeable-Phenotype (%) (U2OS; [10]): 87% and 71%
Population Mitochondria Different-Phenotype (%) (U2OS; [10]): 97%
Population Mitotic Cells (%) (U2OS; [10]): 23% and 15%
Population Normal (%) (U2OS; [10]): 70% and 72%
Population Pyknosed Nuclei (%) (U2OS; [10]): 50% and 37%
Population Tubulin-Different-Phenotype (%) (U2OS; [10]): 100% and 95%
Total Cell Count (U2OS; [10]): 118 and 104

COc1cc(N2CCC(N(C)C)CC2)ccc1Nc1ncc(Cl)c(Nc2ccccc2P(C)(C)=O)n1
Growth Rate (Fibroblast; 0 h, replicate number 2, timepoint 0 hours): 0
Growth Rate (Fibroblast; 6 h, replicate number 1, timepoint 6 hours): 1
Growth Rate (Fibroblast; 12 h, replicate number 1, timepoint 12 hours): 0
Growth Rate (Fibroblast; 12 h, replicate number 2, timepoint 12 hours): 1
Growth Rate (Fibroblast; 18 h, replicate number 1, timepoint 18 hours): 0
Growth Rate (Fibroblast; 18 h, replicate number 2, timepoint 18 hours): 1
Growth Rate (Fibroblast; 24 h, replicate number 1, timepoint 24 hours): 0
